Laboratory results as given in ChEMBL document CHEMBL1134511, “Development of potent non-carbohydrate imidazole-based small molecule selectin inhibitors with antiinflammatory activity” (J Med Chem, 2001).

Tests used:
P-selectin [1] = target: T1, P-selectin (Homo sapiens, UniProt P16109); test: Inhibitory activity against P-selectin using ELISA-based assay
T1 sequence (P16109 whole entry): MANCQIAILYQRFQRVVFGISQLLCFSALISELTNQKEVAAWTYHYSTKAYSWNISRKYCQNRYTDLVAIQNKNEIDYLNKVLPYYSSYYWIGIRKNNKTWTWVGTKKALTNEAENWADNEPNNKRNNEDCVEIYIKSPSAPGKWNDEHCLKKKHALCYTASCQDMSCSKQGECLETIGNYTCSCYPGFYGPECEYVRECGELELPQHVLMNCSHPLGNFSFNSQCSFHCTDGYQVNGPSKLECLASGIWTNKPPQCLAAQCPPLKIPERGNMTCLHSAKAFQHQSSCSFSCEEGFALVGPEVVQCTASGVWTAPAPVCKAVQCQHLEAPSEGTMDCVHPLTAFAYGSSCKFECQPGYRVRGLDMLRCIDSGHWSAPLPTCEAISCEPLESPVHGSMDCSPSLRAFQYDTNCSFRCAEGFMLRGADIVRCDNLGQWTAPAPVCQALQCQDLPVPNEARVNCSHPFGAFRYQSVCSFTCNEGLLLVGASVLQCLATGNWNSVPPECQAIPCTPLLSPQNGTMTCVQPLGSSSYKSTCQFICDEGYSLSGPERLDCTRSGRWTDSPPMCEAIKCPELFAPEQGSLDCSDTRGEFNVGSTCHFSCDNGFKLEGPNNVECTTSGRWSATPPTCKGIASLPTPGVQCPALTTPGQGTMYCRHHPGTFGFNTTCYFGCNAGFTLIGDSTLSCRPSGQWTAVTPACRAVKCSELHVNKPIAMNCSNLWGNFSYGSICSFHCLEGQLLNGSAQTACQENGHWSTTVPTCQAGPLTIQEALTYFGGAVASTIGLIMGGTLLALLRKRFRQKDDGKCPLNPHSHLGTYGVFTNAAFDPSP
Procedure, shortened: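 P-selectin–IgG chimera precomplexed with biotinylated goat F(ab')2 anti-human IgG and streptavidin–alkaline phosphatase, preincubated with compound 30 min RT in 50 mM imidazole pH 7.2, 1% BSA, 1 mM CaCl2. Mix added to sialyl Lewis^x pentaceramide-coated (40-100 pmol/well), BSA-blocked wells, 45 min 37 °C. p-Nitrophenyl phosphate read at 405 nm; chimera-free background subtracted; duplicate/triplicate; IC50 from % inhibition.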

P-selectin [2] = target: T1, P-selectin; test: Inhibitory activity against P-selectin using cell-selectin protein assay
P-selectin [3] = target: T1, P-selectin; test: Inhibitory activity against P-selectin using cell-cell assay; Not active; format: functional
Procedure, shortened: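 CHO cells stably transfected with human P-selectin, plated the day before, used as monolayers. Compounds added at 2× in cold RPMI, 20 min 4 °C; BCECF-AM-labelled HL60 cells (2 × 10⁶ cells/mL) then adhered 30 min at 4 °C. Unbound cells washed off, bound cells read by fluorescence; triplicates; IC50 by Probit analysis.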

E-selectin = target: T2, E-selectin (Homo sapiens, UniProt P16581); test: Inhibitory activity against Selectin E using cell-cell assay; Not active; format: functional
T2 sequence (P16581 whole entry): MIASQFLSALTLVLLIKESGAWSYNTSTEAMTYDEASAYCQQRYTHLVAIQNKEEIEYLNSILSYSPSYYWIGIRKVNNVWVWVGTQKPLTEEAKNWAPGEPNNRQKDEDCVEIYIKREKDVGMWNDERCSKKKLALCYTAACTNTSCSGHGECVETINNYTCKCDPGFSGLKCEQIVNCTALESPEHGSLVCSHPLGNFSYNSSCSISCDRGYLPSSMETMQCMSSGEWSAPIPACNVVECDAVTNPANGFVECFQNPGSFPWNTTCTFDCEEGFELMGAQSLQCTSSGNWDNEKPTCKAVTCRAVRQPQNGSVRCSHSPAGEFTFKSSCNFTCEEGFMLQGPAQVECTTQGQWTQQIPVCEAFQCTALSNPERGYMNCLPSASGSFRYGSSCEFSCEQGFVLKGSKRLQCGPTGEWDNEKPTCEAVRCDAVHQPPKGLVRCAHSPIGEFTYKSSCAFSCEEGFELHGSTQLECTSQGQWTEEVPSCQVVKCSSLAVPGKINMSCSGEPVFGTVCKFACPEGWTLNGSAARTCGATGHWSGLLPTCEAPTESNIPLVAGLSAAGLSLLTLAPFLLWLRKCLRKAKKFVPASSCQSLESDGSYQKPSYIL
Procedure, shortened: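 HUVEC monolayers (≤4-5 passages, gelatin-coated wells) activated on assay day with 10 ng/mL IL-1β as native E-selectin source. Compounds at 2× in cold RPMI preincubated 20 min 4 °C in triplicate; BCECF-AM-labelled HL60 cells (2 × 10⁶ cells/mL) added, 30 min 4 °C. Unbound cells washed off, bound cells read by fluorescence; IC50 by Probit analysis.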

Structure (SMILES): O=C(O)/C=C/c1ccc(-c2nc(-c3ccc(/C=C/C(=O)NCCCc4ccccc4)cc3)c(-c3ccc(C4=NOC(C(=O)O)C4)cc3)[nH]2)cc1 (stereo not given)
- IC50 (P-selectin [1]): 100 µM
- IC50 (P-selectin [2]): 21 µM

Structure (SMILES): CC(=O)N[C@H]1[C@H]([C@H](O)[C@H](O)CO)O[C@@](O[C@H]2[C@@H](O)[C@@H](CO)O[C@@H](O[C@@H]([C@H](O[C@@H]3O[C@@H](C)[C@@H](O)[C@@H](O)[C@@H]3O)[C@H](C=O)NC(C)=O)[C@H](O)CO)[C@@H]2O)(C(=O)O)C[C@@H]1O [SIALYL LEWIS X]
- IC50 (P-selectin [1]): > 1 µM

Structure (SMILES): CCCCCCCCCCCCCCCCNC(=O)/C=C/c1ccc(-c2[nH]c(-c3ccc(-c4cc(C(=O)O)on4)cc3)nc2-c2ccc(/C=C/C(=O)O)cc2)cc1
- IC50 (P-selectin [1]): 0.13 µM
- IC50 (P-selectin [2]): 2.7 µM

Structure (SMILES): CCCCCCN(CCCCCC)C(=O)/C=C/c1ccc(-c2[nH]cnc2-c2ccc(/C=C/C(=O)O)cc2)cc1
- IC50 (P-selectin [3]): Not Active
- IC50 (P-selectin [2]): 21 µM
- IC50 (E-selectin): Not Active

Structure (SMILES): CCCCCCCCCCCCNC(=O)/C=C/c1ccc(-c2[nH]c(-c3ccc(-c4cc(C(=O)O)on4)cc3)nc2-c2ccc(/C=C/C(=O)O)cc2)cc1
- IC50 (P-selectin [1]): 3 µM
- IC50 (P-selectin [2]): 290 µM
- IC50 (E-selectin): Not Active

Structure (SMILES): CCCCCCCc1ccc(NC(=O)/C=C/c2ccc(-c3[nH]cnc3-c3ccc(/C=C/C(=O)O)cc3)cc2)cc1
- IC50 (P-selectin [1]): 16 µM
- IC50 (P-selectin [2]): 44 µM

Structure (SMILES): CCCCCCCCCCCCCCCCNC(=O)/C=C/c1ccc(-c2[nH]c(-c3ccc(C4=NOC(C(=O)O)C4)cc3)nc2-c2ccc(/C=C/C(=O)O)cc2)cc1 (stereo not given)
- IC50 (P-selectin [1]): 0.29 µM
- IC50 (P-selectin [2]): 9 µM

Structure (SMILES): O=C(/C=C/c1ccc(-c2nc(-c3ccc(N4CCCC4)cc3)[nH]c2-c2ccc(C3=NOC(C(=O)O)C3)cc2)cc1)NCCCc1ccccc1 (stereo not given)
- IC50 (P-selectin [1]): 34 µM
- IC50 (P-selectin [3]): Not Active
- IC50 (P-selectin [2]): 50 µM

Structure (SMILES): CCCCCCCCCCCCCCCCNC(=O)/C=C/c1ccc(-c2[nH]cnc2-c2ccc(/C=C/C(=O)O)cc2)cc1
- IC50 (P-selectin [1]): 17 µM
- IC50 (P-selectin [2]): 40 µM
